Assay results reported in PMC3475257 (The FASEB Journal, 2012).

Test system: fully infectious HXB2 HIV‐1
Assay: HXB2 virus infectivity assay
Assay type: cell-based
Conditions: up to 1 μM, TZM‐bl cells
How it was run: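 TZM-bl reporter cells were seeded at 2×10^4 cells/well in 10% serum DMEM and left to adhere 18-24 h at 37°C. Medium was then swapped for serum-free DMEM containing 40 μg/ml DEAE-dextran. Test compound was added, followed by concentrated HXB2 stock diluted in the same medium. Infection ran 18 h at 37°C, with a luciferase (Steady-Glo) read-out.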

CCCCCCCCCCCCCCC[C@@H](O)[C@@H](N)CO [sphinganine, D‐erythrodihydrosphingosine]
Effect of sphinganine alone on viral infectivity: did not affect viral infectivity
